In ChEMBL document CHEMBL3526048, “In vitro metabolism of rivoglitazone, a novel peroxisome proliferator-activated receptor γ agonist, in rat, monkey, and human liver microsomes and freshly isolated hepatocytes” (Drug Metab Dispos, 2011):

What was measured:
[1] = Drug metabolism in human hepatocytes assessed as formation of 5-(4-((6-methoxy-1H-benzo[d]imidazol-2-yl)methoxy)benzyl)thiazolidine-2,4-dione at 30 uM after 3 hrs by radio-HPLC/LC-MS/MS analysis in presence of NADPH-generating system and NADPH-generating system/SAM; format: ADME, cell-based, Hepatocyte
Liver microsome = assay: Drug metabolism in Sprague-Dawley rat liver microsomes assessed as formation of 3-(4-((6-methoxy-1-methyl-1H-benzo[d]imidazol-2-yl)methoxy)phenyl)-2-(methylsulfinyl)propanamide at 20 uM after 2 hrs by radio-HPLC/LC-MS/MS analysis in presence of NADPH-generating system/SAM; format: ADME
Cytochrome P450 2C9 [2] = target: T1, Cytochrome P450 2C9 (Homo sapiens, UniProt P11712); assay: (§1) Activity of human CYP2C9 expressed in microsomes isolated from baculovirus infected insect cell assessed as enzyme-mediated 2-mercapto-3-(4-((6-methoxy-1-methyl-1H-benzo[d]imidazol-2-yl)methoxy)phenyl)propanamide formation at 20 uM after 2 hrs by radio-HPLC/LC-MS/MS analysis in presence of NADPH-generating system and NADPH-generating system/SAM; format: ADME
T1 sequence (P11712 whole entry): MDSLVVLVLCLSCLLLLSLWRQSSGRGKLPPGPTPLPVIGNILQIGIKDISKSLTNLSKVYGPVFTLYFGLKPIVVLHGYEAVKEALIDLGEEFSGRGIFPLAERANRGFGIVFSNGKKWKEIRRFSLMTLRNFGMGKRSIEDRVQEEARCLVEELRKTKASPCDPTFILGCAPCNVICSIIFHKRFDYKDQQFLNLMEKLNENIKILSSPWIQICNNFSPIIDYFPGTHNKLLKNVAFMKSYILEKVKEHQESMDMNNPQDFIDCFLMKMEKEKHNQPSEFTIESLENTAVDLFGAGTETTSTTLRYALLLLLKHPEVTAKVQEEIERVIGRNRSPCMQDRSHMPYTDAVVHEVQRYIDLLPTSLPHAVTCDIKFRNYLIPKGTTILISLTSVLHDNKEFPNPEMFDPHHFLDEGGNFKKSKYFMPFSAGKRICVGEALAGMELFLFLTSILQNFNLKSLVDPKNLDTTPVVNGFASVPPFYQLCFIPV

Cytochrome P450 3A4 = Cytochrome P450 3A4 (Homo sapiens, UniProt P08684); assay: as §1, with “CYP3A4” for “CYP2C9”; format: ADME
Cytochrome P450 3A4, sequence (P08684 whole entry): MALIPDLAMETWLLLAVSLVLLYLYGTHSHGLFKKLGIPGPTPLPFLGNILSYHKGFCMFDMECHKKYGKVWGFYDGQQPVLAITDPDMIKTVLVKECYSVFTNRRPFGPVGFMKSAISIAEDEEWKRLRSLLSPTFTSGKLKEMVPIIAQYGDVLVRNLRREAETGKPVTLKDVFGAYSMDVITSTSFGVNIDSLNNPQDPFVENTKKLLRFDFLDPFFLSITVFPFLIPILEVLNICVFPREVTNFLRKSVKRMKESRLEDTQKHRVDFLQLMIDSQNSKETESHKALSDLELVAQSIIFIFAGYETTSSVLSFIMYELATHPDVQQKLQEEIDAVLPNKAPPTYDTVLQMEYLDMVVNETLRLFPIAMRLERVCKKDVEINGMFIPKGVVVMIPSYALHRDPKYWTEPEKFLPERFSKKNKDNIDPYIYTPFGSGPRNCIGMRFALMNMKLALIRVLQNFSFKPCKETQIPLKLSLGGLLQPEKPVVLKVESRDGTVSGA

Cytochrome P450 2C19 = Cytochrome P450 2C19 (Homo sapiens, UniProt P33261); assay: Activity of human CYP2C19 expressed in microsomes isolated from baculovirus infected insect cell assessed as enzyme-mediated 5-hydroxy-5-(4-((6-methoxy-1-methyl-1H-benzo[d]imidazol-2-yl)methoxy)benzyl)thiazolidine-2,4-dione formation at 20 uM after 2 hrs by radio-HPLC/LC-MS/MS analysis in presence of NADPH-generating system and NADPH-generating system/SAM; format: ADME
Cytochrome P450 2C19, sequence (P33261 whole entry): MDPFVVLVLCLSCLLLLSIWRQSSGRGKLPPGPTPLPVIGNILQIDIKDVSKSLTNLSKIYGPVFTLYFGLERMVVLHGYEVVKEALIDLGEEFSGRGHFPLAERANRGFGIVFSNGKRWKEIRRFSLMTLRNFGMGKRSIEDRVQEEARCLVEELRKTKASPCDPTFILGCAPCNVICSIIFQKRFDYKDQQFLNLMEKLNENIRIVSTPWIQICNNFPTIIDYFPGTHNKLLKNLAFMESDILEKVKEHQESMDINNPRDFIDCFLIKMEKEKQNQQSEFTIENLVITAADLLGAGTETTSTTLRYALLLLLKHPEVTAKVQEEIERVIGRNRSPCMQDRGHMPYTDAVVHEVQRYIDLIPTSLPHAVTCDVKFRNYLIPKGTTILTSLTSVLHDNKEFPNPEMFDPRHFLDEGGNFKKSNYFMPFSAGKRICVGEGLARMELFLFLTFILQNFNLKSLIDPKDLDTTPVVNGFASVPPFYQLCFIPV
Summary of the method: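 Baculovirus/insect-cell microsomes expressing single human CYPs, 1 mg/ml protein, with 50 mM potassium phosphate (pH 7.4) or 100 mM Tris-HCl (pH 7.5). NADPH-generating system: 2 mM NADP⁺, 20 mM glucose 6-phosphate, 2 units/ml G6PDH, 10 mM MgCl₂. [¹⁴C]rivoglitazone at 20 μM, 2 h at 37°C with shaking. Control used insect-cell control supersomes. Stopped with acetonitrile; supernatant concentrated under nitrogen; metabolites analysed by radio-HPLC, LC-MS and LC-MS/MS.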

Cytochrome P450 2C9 [3] = target: T1, Cytochrome P450 2C9; assay: (§2) Activity of human CYP2C9 expressed in microsomes isolated from baculovirus infected insect cell assessed as enzyme-mediated 3-(4-((6-methoxy-1-methyl-1H-benzo[d]imidazol-2-yl)methoxy)phenyl)-2-(methylsulfinyl)propanamide formation at 20 uM after 2 hrs by radio-HPLC/LC-MS/MS analysis in presence of NADPH-generating system/SAM; format: ADME
Cytochrome P450 3A5 = Cytochrome P450 3A5 (Homo sapiens, UniProt P20815); assay: as §2, with “CYP3A5” for “CYP2C9”; format: ADME
Cytochrome P450 3A5, sequence (P20815 whole entry): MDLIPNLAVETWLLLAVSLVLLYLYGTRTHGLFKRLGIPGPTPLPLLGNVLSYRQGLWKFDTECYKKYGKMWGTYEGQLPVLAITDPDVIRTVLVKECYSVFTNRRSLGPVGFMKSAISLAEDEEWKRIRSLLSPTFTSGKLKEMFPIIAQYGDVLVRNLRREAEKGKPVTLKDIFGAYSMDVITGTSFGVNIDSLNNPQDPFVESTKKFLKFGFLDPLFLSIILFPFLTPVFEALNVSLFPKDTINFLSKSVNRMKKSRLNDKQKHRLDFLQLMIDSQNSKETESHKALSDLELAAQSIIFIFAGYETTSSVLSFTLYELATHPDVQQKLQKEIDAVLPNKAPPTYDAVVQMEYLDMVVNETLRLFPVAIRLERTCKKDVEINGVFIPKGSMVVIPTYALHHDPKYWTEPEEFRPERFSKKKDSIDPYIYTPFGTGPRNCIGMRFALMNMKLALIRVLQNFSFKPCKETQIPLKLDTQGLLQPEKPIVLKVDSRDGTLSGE
Summary of the method: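 cDNA-expressed human CYP3A5 in baculovirus-insect-cell microsomes (1 mg/ml protein) was incubated with [¹⁴C]rivoglitazone (20 μM) in 50 mM potassium phosphate (pH 7.4) or 100 mM Tris-HCl (pH 7.5). NADPH-generating system: 2 mM NADP⁺, 20 mM glucose 6-phosphate, 2 units/ml G6PDH, 10 mM MgCl₂. Incubation ran 2 h at 37°C with shaking; insect-cell control supersomes served as control. Acetonitrile stop, supernatant concentrated, then radio-HPLC, LC-MS and LC-MS/MS.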

[4] = Drug metabolism in cynomolgus monkey liver microsomes assessed as formation of 5-(4-((6-hydroxy-1-methyl-1H-benzo[d]imidazol-2-yl)methoxy)benzyl)thiazolidine-2,4-dione at 20 uM after 2 hrs by radio-HPLC/LC-MS/MS analysis in presence of NADPH-generating system and NADPH-generating system/SAM; format: ADME, Macaca fascicularis
Cytochrome P450 2C9 [5] = target: T1, Cytochrome P450 2C9; assay: (§3) Activity of human CYP2C9 expressed in microsomes isolated from baculovirus infected insect cell assessed as enzyme-mediated (2S,3S,4S,5R,6R)-3,4,5-trihydroxy-6-(5-(4-((6-methoxy-1-methyl-1H-benzo[d]imidazol-2-yl)methoxy)benzyl)-2,4-dioxothiazolidin-3-yl)tetrahydro-2H-pyran-2-carboxylic acid formation at 20 uM after 2 hrs by radio-HPLC/LC-MS/MS analysis in presence of UDPGA and UDPGA/SAM; format: ADME
[6] = target: T2, UDP-glucuronosyltransferase 2B4 (Homo sapiens, UniProt P06133); assay: as §3, with “human UGT2B4” for “human CYP2C9”, “after 4” for “after 2”, “UDPGA” for “UDPGA and UDPGA/SAM”; format: ADME
T2 sequence (P06133 whole entry): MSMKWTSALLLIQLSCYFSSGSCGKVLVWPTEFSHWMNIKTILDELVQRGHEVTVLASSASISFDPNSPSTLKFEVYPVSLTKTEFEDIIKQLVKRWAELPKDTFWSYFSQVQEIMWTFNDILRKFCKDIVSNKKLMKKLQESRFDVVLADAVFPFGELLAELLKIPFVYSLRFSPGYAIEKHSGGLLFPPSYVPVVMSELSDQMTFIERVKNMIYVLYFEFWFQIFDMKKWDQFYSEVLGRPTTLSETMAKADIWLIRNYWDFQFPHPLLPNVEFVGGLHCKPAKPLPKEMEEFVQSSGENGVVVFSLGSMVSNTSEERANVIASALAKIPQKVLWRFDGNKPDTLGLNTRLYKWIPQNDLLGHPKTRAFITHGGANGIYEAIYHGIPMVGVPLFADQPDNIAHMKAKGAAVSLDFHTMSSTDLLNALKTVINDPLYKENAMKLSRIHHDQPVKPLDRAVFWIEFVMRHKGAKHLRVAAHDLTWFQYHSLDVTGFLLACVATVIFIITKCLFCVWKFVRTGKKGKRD

[7] = target: T3, UDP-glucuronosyltransferase 1A3 (Homo sapiens, UniProt P35503); assay: Activity of human UGT1A3 expressed in microsomes isolated from baculovirus infected insect cell assessed as enzyme-mediated 3-(4-((6-methoxy-1-methyl-1H-benzo[d]imidazol-2-yl)methoxy)phenyl)-2-(methylthio)propanoic acid formation at 20 uM after 4 hrs by radio-HPLC/LC-MS/MS analysis in presence of NADPH-generating system/SAM and UDPGA/SAM in presence of UDPGA and UDPGA/SAM; format: ADME
T3 sequence (P35503 whole entry): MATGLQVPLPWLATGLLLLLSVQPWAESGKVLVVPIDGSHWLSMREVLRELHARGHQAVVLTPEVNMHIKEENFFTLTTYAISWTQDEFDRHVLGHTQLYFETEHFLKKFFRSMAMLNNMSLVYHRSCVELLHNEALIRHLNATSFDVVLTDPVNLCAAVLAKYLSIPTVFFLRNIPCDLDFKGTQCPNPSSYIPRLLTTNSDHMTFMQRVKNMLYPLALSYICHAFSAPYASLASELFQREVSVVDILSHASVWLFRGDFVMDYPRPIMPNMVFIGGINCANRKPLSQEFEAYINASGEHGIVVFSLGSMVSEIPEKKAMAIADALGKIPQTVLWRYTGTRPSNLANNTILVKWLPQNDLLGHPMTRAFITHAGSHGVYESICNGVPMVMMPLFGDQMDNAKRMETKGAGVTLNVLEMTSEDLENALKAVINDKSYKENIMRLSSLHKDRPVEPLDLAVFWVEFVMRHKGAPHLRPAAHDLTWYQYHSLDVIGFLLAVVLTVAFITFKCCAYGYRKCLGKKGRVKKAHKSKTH

Cytochrome P450 2D6 = Cytochrome P450 2D6 (Homo sapiens, UniProt P10635); assay: Activity of human CYP2D6 expressed in microsomes isolated from baculovirus infected insect cell assessed as enzyme-mediated 2-hydroxy-3-(4-((6-methoxy-1-methyl-1H-benzo[d]imidazol-2-yl)methoxy)phenyl)propanamide formation at 20 uM after 2 hrs by radio-HPLC/LC-MS/MS analysis in presence of NADPH-generating system and NADPH-generating system/SAM; format: ADME
Cytochrome P450 2D6, sequence (P10635 whole entry): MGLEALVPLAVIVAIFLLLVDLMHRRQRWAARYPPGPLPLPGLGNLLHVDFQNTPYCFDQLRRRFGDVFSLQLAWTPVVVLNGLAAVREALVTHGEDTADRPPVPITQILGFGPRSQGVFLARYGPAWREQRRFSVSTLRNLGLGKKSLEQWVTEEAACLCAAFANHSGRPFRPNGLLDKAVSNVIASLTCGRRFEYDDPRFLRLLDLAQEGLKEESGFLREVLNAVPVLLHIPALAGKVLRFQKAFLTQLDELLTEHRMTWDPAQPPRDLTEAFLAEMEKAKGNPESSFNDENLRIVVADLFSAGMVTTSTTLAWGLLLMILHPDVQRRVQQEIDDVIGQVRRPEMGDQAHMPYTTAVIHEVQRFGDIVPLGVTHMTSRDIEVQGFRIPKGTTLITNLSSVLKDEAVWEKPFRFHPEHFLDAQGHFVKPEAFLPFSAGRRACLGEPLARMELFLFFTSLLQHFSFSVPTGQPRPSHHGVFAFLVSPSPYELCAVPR

COc1ccc2nc(COc3ccc(C[14CH]4SC(=O)NC4=O)cc3)n(C)c2c1.Cl (racemic)
Drug metabolism [1]: metabolite_detected
Drug metabolism (Liver microsome): metabolite_detected
Drug metabolism (Cytochrome P450 2C9 [2]): metabolite_detected
Drug metabolism (Cytochrome P450 3A4): metabolite_detected
Drug metabolism (Cytochrome P450 2C19): metabolite_detected
Drug metabolism (Cytochrome P450 2C9 [3]): metabolite_not_detected
Drug metabolism (Cytochrome P450 3A5): metabolite_not_detected
Drug metabolism [4]: metabolite_detected
Drug metabolism (Cytochrome P450 2C9 [5]): metabolite_not_detected
Drug metabolism [6]: metabolite_not_detected
Drug metabolism [7]: metabolite_not_detected
Drug metabolism (Cytochrome P450 2D6): metabolite_detected
